STAT1 inh – STAT1 signaling inhibition; inhibition, % at 5.5 µM; NIH 3T3 STAT1-luciferase reporter, IFN-gamma, luminescence; AID 920; 0.35% of 200,000 active;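 active = inhibition above a set limit, the mean inhibition across all tested compounds plus 3 SD, cut at about 34% in these data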;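 note: 0% = IFN-gamma with DMSO and 100% = IFN-gamma with 300 µM nifuroxazide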
STAT3 activator – STAT3 signaling activation; U3A cells, IL-6 STAT3-luciferase reporter, luminescence; 100% = signal with IL-6 EC80 alone; activation (% of control), % at 5.6 µM; 0.91% of 190,000 active;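 active = activation above the screen-wide mean of compound activation plus 3 SD, cut at about 130% in these data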;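 note: 0% = background luminescence of wells with medium and substrate only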
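Assay system – human STAT1-deficient U3A cells with stable STAT3-luciferase reporter · Also added – IL-6 (33 ng/mL) · Schedule – compound 1 h, then IL-6 6 h at 37 °C · Technique – reporter luminescence signal · Evaluation – % activation versus median of IL-6-stimulated wells · Benchmarks – IL-6-only wells as 100% reference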
STAT3 inh – inhibitors of IL-6 induced STAT3 signaling. U3A cells, IL-6 STAT3-luciferase reporter, luminescence; host cell line lacks STAT1. inhibition, % at 5.5 µM. 0.89% of 190,000 active. AID 862;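 active = inhibition above the mean inhibition across all screened compounds plus 3 SD, cut at about 44% in these data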;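 note: 0% = DMSO only wells and 100% = 100 µM nifuroxazide control wells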
HSV augment – HSV replication enhancement; HSV replication augmentation in cells, fold increase; 0.005% of 220,000 active; maximum fold increase; in the data active = maximum fold increase above about 1.5; inconclusive = no clear call, values can overlap the other calls; tested in PC3 cells
STAT1 activator – STAT1 signaling activation; NIH 3T3 STAT1-luciferase reporter, IFN-gamma, luminescence; 100% = IFN-gamma alone, no compound; activation (% of control), % at 5.5 µM; 2.6% of 200,000 active; AID 932;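 active = activation above the screen-wide mean activation plus 3 SD, cut at about 130% in these data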;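 note: raw ratio to IFN-gamma control signal so 100% means no change and 0% no light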
Cl transport mod – modulates chloride dependent transport by human KCC2 | 2.2% of 190,000 active | KCC2 cells, thallium flux FluoZin-2 fluorescence | Q9H2X9 | B-score of Tl+ flux slope (higher = more flux/activation; lower = inhibition) at 10 µM;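 active = thallium flux slope and its plate-corrected score both differing from the plate sample mean at a set confidence after two filtering rounds, in either direction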;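 note: slope of fluorescence scaled to starting intensity during 10 to 20 s after thallium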
KCC2 secondary – KCC2 (human) modulation, secondary assay; HEK293-KCC2, thallium flux, FluoZin2 fluorescence; active compounds read high; 15% of 3,700 active; normalised thallium flux (F/F0 slope) at 10 µM; shares compounds with Cl transport mod; AID 1713;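 active = thallium flux slope above the same plate's solvent-only control mean plus 3 SD; inconclusive = the two replicate wells disagree; inactive = no significant difference from solvent-only control wells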
KCC2 bumet counter – bumetanide-insensitive thallium flux in KCC2 cells with ouabain, counter-screen | AID 1714 | HEK293-KCC2 + bumetanide/ouabain, thallium flux FluoZin2; active compounds read high | shares compounds with Cl transport mod | 49% of 3,700 active | normalized thallium flux at 10 µM;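 active = thallium entry rate above the same plate's blocked-transporter control wells by more than 3 SD; inconclusive = the two repeat wells disagree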;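 note: raw slope of fluorescence over initial fluorescence between 10 and 20 s after thallium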
KCC2 secondary2 – confirmation of human KCC2 transport modulators; shares compounds with Cl transport mod; HEK293-KCC2, thallium flux FluoZin2 fluorescence; actives lie on both sides; F/F0 rise rate, 10–20 s post-thallium; normalized thallium flux at 10 µM; 23% of 3,700 active;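 active = thallium flux slope more than 3 SD above or below the plate's solvent-only control mean, mostly below; inconclusive = the two repeat wells disagreed; inactive = no significant shift from solvent-only controls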;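 note: raw slope with 0.1% DMSO as baseline and bumetanide as block control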
HEK293 Tl flux – counter-screen for KCC2 modulators: effect in parental HEK293 cells. shares compounds with Cl transport mod. thallium flux FluoZin2, ouabain; baseline-ratio fluorescence slope, 10–20 s after thallium. thallium flux rate (normalised fluorescence) at 10 µM. 46% of 3,700 active;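 active = thallium flux rate significantly above the same plate's solvent-only control wells, beyond their mean plus 3 SD; inconclusive = the two replicate wells gave conflicting results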
KCC2 retest ouab – confirmation of human KCC2 modulators with ouabain. 48% of 3,700 active. AID 1717. raw Tl+ flux slope (below DMSO = inhibition, above = activation) at 10 µM. shares compounds with Cl transport mod. HEK293-KCC2, thallium flux FluoZin2 fluorescence; bidirectional: low = inhibitor, high = activator;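 active = thallium flux slope beyond 3 SD from same-plate DMSO control mean in most replicates, usually higher, sometimes lower; inconclusive = repeat tests gave conflicting results; inactive = no significant difference from controls in most replicates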;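 note: slope of initial-normalized fluorescence between seconds 10 and 20 after thallium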
HEK counter2 – parental HEK flux effect, counter-screen 2. shares compounds with Cl transport mod. HEK293 parental, thallium flux FluoZin-2 fluorescence slope. thallium flux slope at 10 µM. 33% of 3,700 active;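 active = thallium flux slope above the same plate's solvent-control mean plus 3 SD in both duplicate wells; inconclusive = duplicate wells that disagreed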;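 note: run without ouabain in cells lacking the KCC2 cotransporter; slope of fluorescence scaled to its starting value between 10 and 20 s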
Numbers without * were called inactive; i = inactive; ? = inconclusive; / = not tested or not shown. Most compounds without a hit are left out; they make up all but 5.5% or so of the library.

SMILES	STAT1 inh	STAT3 activator	STAT3 inh	HSV augment	STAT1 activator	Cl transport mod	KCC2 secondary	KCC2 bumet counter	KCC2 secondary2	HEK293 Tl flux	KCC2 retest ouab	HEK counter2
CCOc1ccc(N(CC(=O)Nc2c(C)n(C)n(-c3ccccc3)c2=O)S(=O)(=O)c2ccccc2)cc1	-3	99	6	i	101	-2.8*	0.0093	0.0068	0.031	0.0082	0.018	0.011
CC(/C=C/c1ccco1)=N/NC(=O)OC(C)(C)C	1	108	-12	i	99	1.4	/	/	/	/	/	/
CCOC(=O)CN1C(=O)C(Sc2n[nH]c(-c3ccccc3)n2)CCc2ccccc21 (centres undefined)	0	100	-1	i	100	0.09	/	/	/	/	/	/
CCn1c(SCC#N)nc2c(c1=O)C1(CCCC1)Cc1ccccc1-2	-2	98	11	i	102	17*	0.015*	0.058*	0.037	?	0.04*	?
Cc1ccc(C)c(S(=O)(=O)N2CCN(CC(=O)N3CCc4ccccc4C3)CC2)c1	0	94	8	i	100	-4.1*	0.0072	0.0059	0.03	0.0067	0.022*	?
Cc1cc(NC(=O)CSc2ccc(-c3ccc(F)cc3)nn2)no1	13	108	-8	i	87	-5.2*	0.0065	0.005	0.025*	0.0071	?	0.01
Fc1ccc(CSc2nncn2NC/C=C/c2ccccc2)cc1	1	100	5	i	99	/	0.0082	0.004	?	0.0067	?	0.0092
O=C(Cc1ccccc1)Nc1ccc(NC(=O)C2CCCCC2)nc1	-1	100	2	i	100	0.4	/	/	/	/	/	/
O=C(NC(=S)NN1CCCCC1c1cccnc1)c1ccc(Br)cc1 (centres undefined)	/	/	/	i	/	65*	0.033*	0.099*	0.046*	0.04*	0.066*	0.02*
O=C(CSc1nnc(SCc2ccccc2)s1)N/N=C/c1c[nH]c2ccccc12	1	90	22	i	98	-0.78	/	/	/	/	/	/
O=[N+]([O-])c1ccccc1/C=N/n1c(C2CCCCC2)n[nH]c1=S	0	107	-5	i	100	11*	0.0064	0.033*	0.036	0.024*	0.031*	0.019*
O=C(NC(=S)NCc1ccccc1)c1ccccc1	-7	91	13	i	104	22*	0.0063	0.036*	0.043*	0.029*	0.038*	0.03*
COc1ccccc1C(=O)NNC(=O)c1sccc1-n1cccc1	-4	114	-16	i	103	/	?	0.046*	0.048*	0.04*	0.05*	0.04*
CSc1ccccc1C(=O)Nc1ccc2c(c1)OCCO2	-4	98	0	i	104	0.2	/	/	/	/	/	/
Cc1ccc(S(=O)(=O)N2CCC(=O)N(C(COCc3ccccc3)Cc3ccccc3)CC2)cc1 (centres undefined)	4	116	-22	i	96	-5.9*	0.0091	0.0061	?	0.0072	0.015*	0.011
CCOC(=O)N/N=C1\CCc2ccccc21	-9	108	-11	i	109	0.053	/	/	/	/	/	/
O=C(NC(=S)Nc1ccc(-c2nc3ncccc3o2)cc1)c1ccccc1F	3	92	15	i	98	4.7*	0.0081	0.013*	0.033	0.011*	?	0.011
